SUMO1-SIM PPI: alters human SUMO1 binding to SIM partners | SUMO1 binding to a labelled peptide, TR-FRET, 1 h | 360,000 tested, 0.33% active | P63165 | AID 602429 | inhibition, % at 20 µM; in the data active = inhibition above about 37%
DNMT1 inh: blocks human DNA methyltransferase DNMT1; DNMT1 molecular beacon, Hinp1I cleavage, fluorescence; AID 588458; inhibition (reported as % activation of signal), % at 10 µM; 360,000 tested, 0.83% active; P26358; in the data active = inhibition above about 50%
Target sequence (P26358 504-1616 limits assumed): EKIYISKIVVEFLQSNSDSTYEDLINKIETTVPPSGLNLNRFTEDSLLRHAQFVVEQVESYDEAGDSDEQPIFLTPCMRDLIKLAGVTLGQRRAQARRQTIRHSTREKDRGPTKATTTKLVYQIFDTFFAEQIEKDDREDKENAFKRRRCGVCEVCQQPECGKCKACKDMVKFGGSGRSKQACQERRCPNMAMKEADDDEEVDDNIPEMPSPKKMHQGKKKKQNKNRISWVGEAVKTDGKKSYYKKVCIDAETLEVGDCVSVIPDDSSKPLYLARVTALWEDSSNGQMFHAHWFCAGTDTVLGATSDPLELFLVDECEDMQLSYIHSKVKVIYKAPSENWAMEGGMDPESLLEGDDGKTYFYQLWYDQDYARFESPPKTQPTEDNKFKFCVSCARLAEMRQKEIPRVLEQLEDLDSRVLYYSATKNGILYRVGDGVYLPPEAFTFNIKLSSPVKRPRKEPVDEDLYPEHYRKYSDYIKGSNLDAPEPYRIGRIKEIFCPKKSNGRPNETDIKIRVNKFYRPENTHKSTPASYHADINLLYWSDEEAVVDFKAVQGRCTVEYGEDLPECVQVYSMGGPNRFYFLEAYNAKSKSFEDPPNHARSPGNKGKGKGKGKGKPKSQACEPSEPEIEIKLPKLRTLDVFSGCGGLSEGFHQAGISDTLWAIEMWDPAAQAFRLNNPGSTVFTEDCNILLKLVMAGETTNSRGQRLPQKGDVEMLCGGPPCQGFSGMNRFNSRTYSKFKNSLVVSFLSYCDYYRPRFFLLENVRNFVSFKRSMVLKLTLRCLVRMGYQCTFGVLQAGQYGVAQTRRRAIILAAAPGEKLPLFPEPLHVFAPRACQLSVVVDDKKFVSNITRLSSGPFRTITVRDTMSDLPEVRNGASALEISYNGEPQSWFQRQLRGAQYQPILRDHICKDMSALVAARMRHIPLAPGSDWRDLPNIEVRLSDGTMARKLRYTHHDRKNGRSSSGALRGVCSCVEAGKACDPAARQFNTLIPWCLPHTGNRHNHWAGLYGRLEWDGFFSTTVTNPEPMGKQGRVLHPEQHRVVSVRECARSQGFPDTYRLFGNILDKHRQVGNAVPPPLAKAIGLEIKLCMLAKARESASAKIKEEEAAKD
LMPTP block: LMPTP (human) inhibition | inhibition, % at 20 µM | recombinant LMPTP-A, OMFP fluorogenic substrate, fluorescence intensity | AID 651560 | P24666 | 360,000 tested, 0.22% active;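 active = compounds that cut the enzyme signal by at least half of the control window in the single-dose screen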
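Test system: LMPTP-A phosphatase enzyme. Amount: LMPTP-A at 0.625 nM final in the reaction. Reagent: OMFP substrate, 400 µM final. Times: 50 min at room temperature. Signal: endpoint fluorescence intensity from OMFP dephosphorylation. Read-out basis: % inhibition. Benchmarks: no-enzyme and uninhibited controls.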
GRK2 aptamer HTS: blocks RNA aptamer binding to human GRK2 | AID 488847 | bead flow cytometry, FAM-aptamer displacement from GRK2 | 330,000 tested, 0.59% active | inhibition of aptamer binding, % at 10 µM;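 active = inhibition of aptamer binding above 40%, roughly 3 SD of noise, on plates passing a quality check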;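 also: median bead fluorescence of bound FAM aptamer so fluorescent compounds give negative values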
STEP block: inhibitors of human striatal-enriched phosphatase STEP; inhibition, % at 20 µM; 360,000 tested, 0.25% active; recombinant STEP, OMFP fluorogenic substrate, fluorescence; AID 588621; P54829;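 active = inhibition at 20 µM, scaled per plate between control wells, above about 37%, limit read from the data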
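System: STEP (striatal-enriched tyrosine phosphatase) enzyme, cell-free; medium: Bis-Tris pH 6.0 buffer with DTT, detergent; dosing: 20 µM, 1% DMSO; times: reaction 20 min, ambient temperature; detection: fluorescence, 480/540 nm; read-out basis: normalized % inhibition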
Scp-1 inhibitor: blocks human Scp-1 phosphatase activity | AID 493091 | Recombinant Scp1, phosphopeptide, malachite green phosphate absorbance | inhibition, % at 20 µM | 340,000 tested, 0.88% active | Q9GZU7;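 active = inhibition above about 50% at 20 µM, limit read from the data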
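assay system = SCP-1 phosphatase catalytic domain, residues 76-261 | buffer or medium = 50 mM Tris acetate pH 5.5, 0.005% Tween-20, 10 mM MgCl2 | incubation = enzyme reaction 45 min at room temperature, colour 5 min, stabilisation 30 min | signal = Phosphate-binding colour reagent, absorbance read at 630 nm | measure = % inhibition at 20 µM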
STEP inh conf: confirmation of human STEP phosphatase inhibitors; AID 623866; shares compounds with STEP block; recombinant STEP, OMFP fluorogenic substrate, fluorescence; inhibition, % at 20 µM; 520 tested, 32% active; call rule not given here
A number is an active result; . = inactive; / = not tested or not shown. Hits are enriched below; roughly 2.1% of the tested compounds scored in any of these assays.

SMILES	SUMO1-SIM PPI	DNMT1 inh	LMPTP block	GRK2 aptamer HTS	STEP block	Scp-1 inhibitor	STEP inh conf
O=C(Oc1ccc(/C=N/NC(=O)c2ccccn2)cc1)c1ccc(Br)cc1	.	.	55.0	.	54.8	.	.
COC(=O)c1ccccc1CSc1nsc(/C=C/N(C)C)c1C#N	.	.	.	.	85.7	.	102.9
Cc1cc(-c2nnc3sc(-c4ccc(Cl)cc4Cl)nn23)n[nH]1	.	.	.	.	86.0	.	.
CCOC(=O)[C@]12CCC=C1N(Cc1cccc3ccccc13)C(=O)[C@H](CC(=O)NCc1ccc(OC)c(OC)c1)C2	.	/	.	/	/	/	/
Cc1cc([N+](=O)[O-])c(C)cc1-c1ccc(/C=N/n2cnnc2)o1	.	.	.	.	49.8	.	.
CC(=O)Oc1ccccc1Cn1c(C)c(C(=O)NCc2ccc(Cl)c(Cl)c2)sc1=O	.	.	.	/	.	/	/
CCOC(=O)C(=N/O)/C(C)=N/NC(=O)C(=O)Nc1cc(Cl)ccc1Cl	.	.	.	.	50.7	.	.
N/C(=N\OC(=O)CCCc1ccccc1)c1cccc([N+](=O)[O-])c1	.	.	.	.	55.2	.	.
COC(=O)Nc1sc2c(c1C(N)=O)CCC(C)C2 (stereo not given)	.	.	.	.	97.1	.	80.5
CC(C)CCN1C(=O)c2ccc(C(=O)Nc3ccc(O)cc3C(=O)O)cc2C1=O	.	.	.	.	.	.	/
COc1ccc(C(CNC(=O)C2CCN(S(=O)(=O)c3ccc(F)cc3)CC2)N(C)C)cc1 (stereo not given)	.	.	.	.	.	.	/
CC1(C(=O)O)CCN1C(=O)c1cccnc1Oc1ccccc1 (stereo not given)	.	.	.	/	.	/	/
COc1cccc(N(C(=O)Cn2nnc(-c3ccc(F)cc3)n2)C(C(=O)NCC2CCCO2)c2ccc(Cl)cc2)c1 (stereo not given)	.	.	.	.	.	.	/
Cc1ccc(-c2cc(C(=O)Nc3sc4c(c3C(=O)NCc3ccco3)CCC4)[nH]n2)c(O)c1	.	.	.	.	.	.	/
Cc1ccc(C(=O)Nc2ccc(C(=O)N/N=C/c3cccnc3)cc2)cc1	.	.	.	.	74.6	.	.
Cc1csc(=O)n1CCC(=O)OCC(=O)NNC(=O)c1ccc(Cl)cc1	.	.	.	/	48.8	.	.
CN1CCN(C2=NC(=O)/C(=C/c3ccccc3OS(=O)(=O)c3ccccc3)S2)CC1	.	.	.	.	46.6	.	.
COc1ccc(N2CCN(C(=O)Oc3ccc([N+](=O)[O-])cc3)CC2)cc1	.	/	.	/	/	/	/
OCCN1CCN(C(=S)c2ccc(Br)cc2)CC1	.	.	.	.	84.0	.	39.5
N/C(=N\OC(=O)/C=C/c1ccccc1)c1cccnc1	.	.	.	.	.	.	/
Cc1ccc2cc(CN(CC3CCCO3)C(=S)NCc3ccco3)c(=O)[nH]c2c1C (stereo not given)	.	.	.	.	.	.	/
Cc1ccccc1C(=O)NCCCCc1ccccc1	.	.	.	.	45.7	.	.
Cc1ccc(NC(=S)N(CCN(C)C)Cc2cccs2)c(C)c1	.	.	.	.	72.5	.	42.2
COc1cccc(S(=O)(=O)Nc2ccc(C(O)(C(F)(F)F)C(F)(F)F)cc2)c1	.	.	.	/	.	/	/
CC(C)(C)S(=O)N1Cc2cc(C(=O)NCC(F)(F)F)nc(-c3cccc(-c4cccc(F)c4)c3)c2[C@H]1CCO (stereo not given in full)	.	.	.	/	.	/	/
SMILES	SUMO1-SIM PPI	DNMT1 inh	LMPTP block	GRK2 aptamer HTS	STEP block	Scp-1 inhibitor	STEP inh conf
CCC(c1nnnn1-c1ccc2c(c1)OCCO2)N1CCN(C(C)=O)CC1 (stereo not given)	.	/	.	/	/	/	/
CCN1C(Nc2ccccc2)=NC[C@@H]1CC(C)C	.	.	.	.	.	.	/
Cc1cccc(C)c1-n1nnnc1C(c1cccc2ccccc12)N1CCN(C/C=C/c2ccccc2)CC1 (stereo not given)	.	.	.	/	.	/	/
COc1ccc(NC(=O)CSc2nnc(-c3cccc(O)c3)o2)cc1	.	.	.	.	.	.	/
N#Cc1ccc(C(=O)N2CCC3CC2c2cc(-c4ccccc4)ccc23)cc1 (stereo not given)	.	.	.	/	69.9	.	.
S=c1[nH]nc(-c2cccnc2)n1/N=C/c1ccc(Br)s1	.	.	.	.	35.7	.	29.1
Cc1ccc(C(=O)N/N=C\c2ccc(OC(=O)c3cccc(F)c3)cc2)cn1	.	.	61.7	.	82.1	.	.
NS(=O)(=O)c1ccc(NC(=S)NC2CCCCC2)cc1	.	.	.	.	59.7	.	.
N#Cc1cnc(SCC(=O)NNC(=O)COc2cccc3ccccc23)nc1N	.	.	.	.	100.2	.	.
COCCOC(=O)N1CCCCC1c1cc(C(=O)Nc2cccc3c2CCCC3)no1 (stereo not given)	.	.	.	/	.	/	/
CC1CCN(c2c([N+](=O)[O-])c(=O)oc3ccccc23)CC1	.	.	.	.	53.0	.	.
CCCNC(=O)c1cc(S(=O)(=O)N2CCC3(CC2)OCCO3)ccc1F	.	.	.	/	.	/	/
COc1cc(Cl)ccc1NC(=S)N(CCCN1CCOCC1)Cc1cn(C)c2ccccc12	.	.	.	.	90.7	.	49.4
Cc1cccc(C)c1-n1nnnc1C1c2ccccc2C(=O)N1CCCn1ccnc1 (stereo not given)	.	/	.	/	/	/	/
CN(C)CCN(C)C1CN(Cc2ccccc2)S(=O)(=O)C1 (stereo not given)	.	.	.	/	.	/	/
O=C(Nc1nc(-c2ccc3c(c2)Cc2ccccc2-3)cs1)c1ccccc1	.	.	.	.	47.2	.	.
COc1ccc(-c2coc3c(C)c4oc(=O)c(CCC(=O)O)c(C)c4cc23)cc1	.	.	.	.	.	.	/
CSC12CCCN(CCC(C(C)(C)C)C1)C2=O (stereo not given)	.	/	.	/	/	/	/
Cc1cc(C)cc(Nc2ncc3c(n2)CC(c2ccco2)CC3=O)c1 (stereo not given)	.	.	.	.	.	.	/
COc1ccc(/C=C2/C(=O)N(Cc3ccccc3)N=C2C)cc1	.	.	.	.	.	.	/
Cc1nc(SCC#N)c2c3c(sc2n1)CCC3	.	.	.	.	.	.	/
CCOC(=O)[C@]12CCCC=C1N(Cc1ccco1)C(=O)[C@H](CC(=O)N1CCOCC1)C2	.	/	.	/	/	/	/
CCc1ccccc1NC(=O)N1CCCC(CCC(=O)N(C)CCc2ccccn2)C1 (stereo not given)	.	.	.	.	117.0	.	.
O=S(=O)(c1ccccc1)N1CCN(C(=S)NCCCN2CCOCC2)CC1	.	.	.	.	48.7	.	.
Brc1ccc2nc(C3CCCCC3)c(CC3CCCCC3)n2c1	.	.	.	/	.	/	/
CC(C)CCN(C(=O)c1ccc(N2CCCC2=O)cc1)c1c(N)n(Cc2ccccc2)c(=O)[nH]c1=O	.	.	.	.	.	.	/
